This note sets out measurements from ChEMBL document CHEMBL1142893, “Synthesis and biological evaluation of novel 5(H)-phenanthridin-6-ones, 5(H)-phenanthridin-6-one diketo acid, and polycyclic aromatic diketo acid analogs as new HIV-1 integrase inhibitors” (Bioorg Med Chem, 2007).

As usually defined, the IC50 is the concentration that inhibits the measured activity by half. The low end stands for inhibition by little substance, the high end for a need for much substance. For orientation: EC50 means the midpoint of the concentration-response curve. Read a low EC50 as an effect from little substance. In general, EC90 refers to the point of the concentration-response curve where the effect stands at 90%.

The target in data set [1] is T1, Human immunodeficiency virus type 1 integrase (Human immunodeficiency virus 1, UniProt Q7ZJM1). The data set is described as follows: Inhibition of HIV1 integrase 3'-end processing activity. In short, it runs like this: (§1)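 Wild-type integrase at 200 nM final was preincubated with inhibitor for 30 min at 30 °C. Reaction buffer: 50 mM NaCl, 1 mM HEPES pH 7.5, EDTA, dithiothreitol, 10% glycerol, 7.5 mM MnCl₂, 0.1 mg/mL BSA, 10 mM 2-mercaptoethanol, 10% DMSO, 25 mM MOPS pH 7.2.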
T1 sequence (Q7ZJM1 whole entry): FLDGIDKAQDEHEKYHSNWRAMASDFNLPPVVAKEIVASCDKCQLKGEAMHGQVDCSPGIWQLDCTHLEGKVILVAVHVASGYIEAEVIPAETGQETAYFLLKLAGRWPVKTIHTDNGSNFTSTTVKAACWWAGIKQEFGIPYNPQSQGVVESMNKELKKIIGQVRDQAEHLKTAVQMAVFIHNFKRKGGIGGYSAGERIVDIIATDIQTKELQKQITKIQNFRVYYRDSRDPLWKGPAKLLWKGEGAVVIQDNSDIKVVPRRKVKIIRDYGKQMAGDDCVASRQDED

Data set [2] addresses T1, Human immunodeficiency virus type 1 integrase. In words: Inhibition of HIV1 integrase strand transfer activity. The method in brief:
as §1

The test system of the next data set is PBMC. In words: Cytotoxicity against human PBMC after 6 days. In kind it is cell-based. Particulars: 144 h; for IC50: Homo sapiens, PBMC. In short, it runs like this: (§2)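 Uninfected cells (CEM leukemia cells; PBMC from whole blood of healthy donors) cultured with or without compound for 6 days. Afterwards cells were stained with Trypan blue and counted for proliferation and viability. Values reflect effects on cell growth.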

The next data set deals with Vero. The data set is described as follows: Cytotoxicity against Vero cells after 3 days. In kind it is cell-based. Particulars: Chlorocebus sabaeus, 72 h.
Another data set concerns CCRF-CEM. The data set is described as follows: Cytotoxicity against human CEM cells after 6 days. The format is cell-based. The following applies: 144 h; for IC50: Homo sapiens, CCRF-CEM. The method in brief: as §2
Data set [3] concerns Human immunodeficiency virus 1. In words: Antiviral activity against HIV1 LAI replication in human PBMC after 5 days. The format is functional, organism-based. The following applies: for EC50 / EC90: Human immunodeficiency virus 1, LAI, 120 h. The method in brief: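 PBMC (10⁷ cells/flask) stimulated 3 days with phytohemagglutinin, then infected with HIV-1 LAI at 100 50% tissue culture infective doses. Cultures were kept 5 days with compound at serial 1-log dilutions. Cells were removed by centrifugation (400g, 10 min, 4 °C), and the clarified supernatant was assayed for reverse transcriptase activity.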

Data set [4] can be described thus: Selectivity index, ratio of EC50 for HIV1 LAI to IC50 for human PBMC. In kind it is functional.
For data set [5], the system named is Human immunodeficiency virus 1. In words: Antiviral activity against HIV1 LAI replication in MOLT4 cells. The format is functional, organism-based. The following applies: Human immunodeficiency virus 1, LAI, MOLT-4.

The source made the active and inactive calls. No cut-off for these calls is given here.

With `Nc1ccc2[nH]c(=O)c3ccccc3c2c1`, the figures for the IC50 in data set [1] and in data set [2] were 206 µM and 267 µM, respectively.

On to `O=C(O)C(=O)CC(=O)c1ccc2ccc3ccccc3c2c1`, for which the IC50 was 25 µM in data set [1]; 81 µM in the data set on PBMC; above 100 µM in the data set on Vero; 56.4 µM in the data set on CCRF-CEM; 2.7 µM in data set [2]. The compound further registered a 50% effective concentration (EC50) in data set [3] of 8 µM. In data set [3], this compound showed an EC90 of 72.8 µM. Besides, the Selectivity index in data set [4] stood at 10.

Take `COC(=O)C(=O)CC(=O)c1ccc(-c2ccccc2C(=O)OC)c([N+](=O)[O-])c1`: the IC50 in data set [1] came out at 102 µM; in data set [2] it was 27 µM.

As for `O=C(O)C(=O)CC(=O)c1ccc2cc3ccccc3cc2c1`, the results for the half-inhibitory concentration (IC50) in data set [1] and in data set [2] were 32 µM and 13 µM, respectively.

In the case of `Cc1cc(C)c2[nH]c(=O)c3ccccc3c2c1`, the results for the IC50 in data set [1] and in data set [2] were 1000 µM and above 1000 µM, respectively.

For the compound `O=c1[nH]c2ccc(S(=O)(=O)c3ccccc3)cc2c2ccccc12`, the IC50 is above 500 µM in data set [1] and 415 µM in data set [2].

Regarding `N#Cc1cccc(CN(Cc2cccc(C#N)c2)c2ccc3[nH]c(=O)c4ccccc4c3c2)c1`, the IC50 in data set [1] and in data set [2] was above 500 µM throughout.

As to `O=C(O)C(=O)CC(=O)c1c2ccccc2cc2ccccc12`, the IC50 is 54 µM in data set [1]; above 100 µM in the data set with PBMC; above 100 µM in the data set on Vero; above 100 µM in the data set with CCRF-CEM; 1.7 µM in data set [2]. This compound returned an EC50 in data set [3] above 100 µM. This compound also showed an EC90 in data set [3] above 100 µM.

`O=C(O)C(=O)CC(=O)c1ccc2ccc3cccc4ccc1c2c34`: the IC50 in data set [1] turned out to be 7 µM; in data set [2], 0.53 µM.

Take `Cc1cc(C)c2[nH]c(=O)c3ccc(C#N)cc3c2c1`: the IC50 in data set [1] and in data set [2] was above 500 µM each time.

In the case of `O=C(O)c1ccc2[nH]c(=O)c3ccccc3c2c1`, the IC50 in data set [1] was above 500 µM; in data set [2] it was 203 µM.

As for `Cc1ccc2cc(C(=O)CC(=O)C(=O)O)ccc2c1`, the IC50 in data set [1] was 11 µM; in data set [2] it was 3 µM.

In the case of `Cc1cccc2c1[nH]c(=O)c1ccc(C(F)(F)F)cc12`, the IC50 in data set [1] came out at 449 µM; in data set [2], 109 µM.

On to `COC(=O)c1ccccc1-c1ccc(C(=O)CC(=O)C(=O)O)cc1[N+](=O)[O-]`, for which the IC50 is 26 µM in data set [1] and 7 µM in data set [2].

For the compound `O=C(O)C(=O)CC(=O)c1ccc2ccccc2c1`, the half-inhibitory concentration (IC50) was 54 µM in data set [1] and 7 µM in data set [2].

`Cc1cccc2c1[nH]c(=O)c1ccccc12`: the IC50 in data set [1] and in data set [2] was above 1000 µM each time.

For `Cc1ccc2oc3nc(C)c(C(=O)CC(=O)C(=O)O)cc3c(=O)c2c1`, the concentration for half-maximal inhibition (IC50) was found to be 92 µM in data set [1] and 16 µM in data set [2].

`Cc1cccc2c1[nH]c(=O)c1ccc(C#N)cc12`: the IC50 in data set [1] is above 500 µM; in data set [2] it was 500 µM.

With `Cc1cc(C)c2[nH]c(=O)c3ccc(C(F)(F)F)cc3c2c1`, the IC50 in data set [1] and in data set [2] was above 500 µM each time.

Consider `COC(=O)C(=O)CC(=O)c1ccc(Br)c(CC(=O)c2ccccc2)c1`, for which the IC50 in data set [1] and in data set [2] was above 500 µM in each case.

Take `COc1ccc2[nH]c(=O)c3ccccc3c2c1`: the IC50 in data set [1] is above 500 µM; in data set [2] it was 500 µM.

As to `N#Cc1ccc2[nH]c(=O)c3ccccc3c2c1`, the IC50 in data set [1] was above 500 µM; in data set [2], 400 µM.

`CCNc1ccc2[nH]c(=O)c3ccccc3c2c1`: the IC50 in data set [1] and in data set [2] was above 500 µM in each case.

Take `N#Cc1ccc(CN(Cc2ccc(C#N)cc2)c2ccc3[nH]c(=O)c4ccccc4c3c2)cc1`: the values for the IC50 in data set [1] and in data set [2] were 500 µM and 62 µM, respectively.

In the data set on PBMC, `Cc1cn([C@H]2C[C@H](N=[N+]=[N-])[C@@H](CO)O2)c(=O)[nH]c1=O` [ZIDOVUDINE] showed an IC50 above 100 µM. The compound also showed an IC50 in the data set on Vero of 50 µM. Also, in data set [3], the EC50 is 0.00073 µM and the EC90 is 0.019 µM.

Take `Cc1nc2oc3ccccc3c(=O)c2cc1C(=O)CC(=O)C(=O)O`: the half-maximal inhibitory concentration (IC50) in data set [1] was above 100 µM; in data set [2] it was 35 µM.

Turning to `O=C(O)C(=O)CC(=O)c1ccc2c(ccc3ccccc32)c1`, the IC50 in data set [1] was 23 µM; with PBMC, above 100 µM; with Vero it was 10.8 µM; with CCRF-CEM it was 16.2 µM; in data set [2], 4.8 µM. The compound further showed an EC50 in data set [3] of 26.6 µM. The compound also had an EC90 in data set [3] above 100 µM.

Regarding `N#Cc1cccc(CNc2ccc3[nH]c(=O)c4ccccc4c3c2)c1`, the IC50 in data set [1] and in data set [2] was above 500 µM throughout.

As for `Cc1cccc2c1[nH]c(=O)c1cc(C#N)ccc12`, the IC50 in data set [1] and in data set [2] was above 500 µM each time.

Consider `Cc1cc(C)c2[nH]c(=O)c3cc(C#N)ccc3c2c1`, for which the half-inhibitory concentration (IC50) is 300 µM in data set [1] and 333 µM in data set [2].

`O=C(O)C(=O)CC(=O)c1ccc(Br)c(CC(=O)c2ccccc2)c1`: the IC50 in data set [1] and in data set [2] was above 500 µM each time.

In the case of `O=c1[nH]c2ccc(Br)cc2c2ccccc12`, the IC50 in data set [1] came out at 225 µM; in data set [2] it was 78 µM.

`O=C(O)C(=O)CC(=O)c1cc(OCc2ccccc2)cc(OCc2ccccc2)c1`: the EC50 in data set [5] is 5.7 µM. Further, the Activity result was “Not Active” in the data set with PBMC (human, pbmc); “Not Active” with Vero; “Not Active” in the data set on CCRF-CEM (human, ccrf-cem). Also, the result in data set [3] was inactive.

Take `O=C(O)C(=O)CC(=O)c1ccc(N2CCOCC2)cc1`: the IC50 in data set [1] is above 100 µM; in data set [2], 23 µM.

As for `O=c1[nH]c2ccc(C(F)(F)F)cc2c2ccccc12`, the IC50 in data set [1] was above 1000 µM; in data set [2], 900 µM.

For the compound `O=c1[nH]c2ccc(Cl)cc2c2ccccc12`, the IC50 in data set [1] amounted to 500 µM; in data set [2], 100 µM.

On to `N#Cc1ccc(CNc2ccc3[nH]c(=O)c4ccccc4c3c2)cc1`, for which the IC50 in data set [1] and in data set [2] was above 500 µM each time.

As for `O=C(O)C(=O)CC(=O)c1cc2ccccc2c2ccccc12`, the IC50 was 9 µM in data set [1]; 83.5 µM in the data set with PBMC; above 100 µM in the data set on Vero; 73.1 µM in the data set on CCRF-CEM; 0.38 µM in data set [2]. Besides, the EC50 in data set [3] was 83.7 µM. In data set [3], this compound showed an EC90 above 100 µM.

With `O=C(O)C(=O)CC(=O)c1ccc2c(c1)[nH]c(=O)c1ccccc12`, the IC50 in data set [1] is 400 µM; in data set [2] it was 65 µM.

In the case of `O=C(Nc1ccc2[nH]c(=O)c3ccccc3c2c1)c1ccccc1`, the IC50 in data set [1] and in data set [2] was above 500 µM throughout.

Regarding `CC(=O)Nc1ccc2[nH]c(=O)c3ccccc3c2c1`, the IC50 is above 500 µM in data set [1] and 500 µM in data set [2].
